# Screening results as filed in PubChem.
# XBP1 UPR activ – activators of adaptive arm of unfolded protein response (XBP1); hit rate 0.33% among 330,000; CHO-XBP1 luciferase reporter, IRE1-XBP1 UPR activation, luminescence; percent of tunicamycin response, DMSO as zero; AID 463104; activation, % at 20 µM;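 active = versus positive control, 20 µM dose yields 30% or more activation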;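 note: 100% = tunicamycin at 10 µg/mL and 0% = DMSO only wells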
#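 Signal: luciferase luminescence; Assay system: CHO-XBP1 luciferase reporter cells; Amount: one thousand reporter cells per well; Dosing: 20 µM single concentration, DMSO 1%; Benchmarks: high control tunicamycin 10 µg/mL final, low control DMSO vehicle only; Schedule: 6 h compound exposure at 37 °C, 5% CO2; Evaluation: percent activation relative to tunicamycin reference.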
# CHOP inhibitor – blocks CHOP induction under ER stress. CHO-K1 CHOP-promoter luciferase, tunicamycin-induced, 15-18 h. inhibition, % at 10 µM. hit rate 3.8% among 220,000;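 active = compounds that reduced the stress-induced luciferase reporter signal by more than about 70% of percent inhibition, limit read from the data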;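 note: 0% = tunicamycin plus vehicle and 100% = wells without tunicamycin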
# UPR CHOP act – activators of apoptotic arm of unfolded protein response (CHOP); CHO-CHOP luciferase reporter, UPR activation, luminescence; percent of tunicamycin response over DMSO baseline; hit rate 0.34% among 330,000; activation, % at 10 µM;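 active = at 10 µM dose, activation of 40% or more, normalized to positive control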;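 note: 100% = tunicamycin at 10 µg/mL and 0% = DMSO alone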
#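 Assay system: CHO cells with stable CHOP pathway luciferase reporter; Buffer or medium: F12 plus 10% serum; Times: 16-18 h cell attachment, then 6 h compound exposure, 37 °C; Signal: luciferase luminescence; Read-out basis: percent activation relative to tunicamycin control; Control set: tunicamycin high control, DMSO low control.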
# Jurkat NFkB inh – lowers PMA/ionomycin-induced NF-kB signal in Jurkat cells; PMA/ionomycin-induced NF-kB luciferase reporter, luminescence; inhibition, % at 4 µM; hit rate 0.53% among 330,000; in the data active = inhibition above about 50%
# 697 NFkB inh – inhibitors of the PMA/ionomycin-induced NF-kB reporter in 697 B cells; 697 B-cell NF-kB luciferase reporter, 16 h; inhibition, % at 4 µM; hit rate 0.33% among 330,000; AID 435022; in the data active = inhibition above about 35%
# Jurkat NFkB conf – inhibitors of the PMA/ionomycin-induced NF-kB reporter in Jurkat cells, retest | shares compounds with Jurkat NFkB inh | Jurkat NF-kB luciferase, 16 h | hit rate 27% among 2,700 | inhibition, % at 4 µM;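 active = inhibition reaching about 45% at 4 µM in either replicate, limit read from the data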;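 note: plate controls were PMA/ionomycin stimulated DMSO wells for no effect and unstimulated DMSO wells for full effect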
# Active calls of the source: *; . = no result shown. The full list was thinned out, with hits kept by preference.
SMILES,XBP1 UPR activ,CHOP inhibitor,UPR CHOP act,Jurkat NFkB inh,697 NFkB inh,Jurkat NFkB conf
CCCCn1c(=N)n(CC(=O)c2ccc([N+](=O)[O-])cc2)c2ccccc21,2.5,32.8,0.4,-19.1,21.5,.
CCOC(=O)C1CCN(C(=O)COC(=O)c2ccc(=O)n(Cc3ccccc3)n2)CC1,0.0,.,-0.1,9.5,8.9,.
Cc1ccc(CCc2nnc(SCC(=O)Nc3ccccc3Cl)n2-c2ccccc2)o1,-1.2,32.9,-0.4,-13.1,-12.9,.
O=C(CSCC(=O)Nc1ccc2ccccc2c1)NCc1ccccc1,0.2,-15.0,-1.0,-2.6,-3.6,.
O=C(c1ccc2c3c(cccc13)CC2)C1CCCN(C(=O)c2ccc[n+]([O-])c2)C1 (centres undefined),0.5,11.7,1.4,7.1,3.6,.
CC(=O)Nc1nnc(SCC(=O)N2C(C)CCCC2C)s1 (centres undefined),-6.0,.,1.6,-5.0,1.3,.
COc1cc(C(=O)N[C@H](C(=O)Nc2nnc(C3CC3)s2)C(C)C)cc(OC)c1OC,0.2,-11.5,-2.2,22.9,32.3,.
O=C(Nc1nc2ccccc2s1)NC1CCCCC1,5.0,-7.0,3.9,-179.3,-133.4,-112.1
CC(C)OCCCNC(=O)c1ccc(NC(=O)C2=CSCCO2)cc1,-4.5,.,-0.4,-3.0,22.9,.
O=C(c1ccc(-n2cccn2)cc1)N1CCN(c2ncccc2C(F)(F)F)CC1,-2.1,.,-2.2,-1.4,-1.0,.
CC(C)(C)OC(=O)N[C@@H](Cc1ccccc1)c1nnc(S(=O)(=O)Cc2cccc(F)c2)o1,-12.5,17.2,-8.0,13.6,-13.5,.
O=C(Nc1cccc([N+](=O)[O-])c1)C1COc2ccccc2O1 (centres undefined),-2.5,.,0.0,-3.2,-5.8,.
COc1ccccc1NC(=S)N(Cc1ccco1)Cc1cc2cc(C)c(C)cc2[nH]c1=O,-0.8,-38.4,1.6,66.8*,-17.0,5.0
CCOc1ccc(C(=O)N[C@H](C(=O)NNC(=O)c2cccs2)C(C)C)cc1,-3.6,.,-0.8,-3.0,4.8,.
Cc1cc(-c2ccc(C)c(S(=O)(=O)N3CCN(c4ccc([N+](=O)[O-])cc4)CC3)c2)on1,-2.7,.,1.7,54.5*,-9.4,63.5*
COc1ccc(NC(=O)c2cccs2)cc1C(=O)N1CCN(c2ccccc2)CC1,-5.7,.,-2.5,52.4*,-21.4,12.9
C=C(C)COc1ccc(-c2nc(N)ncc2Oc2ccc(OC)cc2)c(O)c1,1.7,66.5,2.0,2.4,9.5,.
Cc1c(C(=O)N2CCN(c3ccc([N+](=O)[O-])cc3)CC2)oc2ccccc12,-4.7,.,-1.5,50.8*,14.1,32.0
Cc1c(N=Cc2c(O)n(C3CCCCC3)c(=O)[nH]c2=O)c(=O)n(-c2ccccc2)n1C,-7.5,24.7,-1.1,9.3,18.7,.
O=C(c1ccc2ccccc2c1)N1CCN(Cc2ccccc2)CC1,-2.1,.,3.0,-17.1,-37.6,.
O=C(CCc1ccccc1)NCC(c1ccco1)N1CCc2ccccc21 (centres undefined),5.2,.,2.3,58.9*,-33.7,21.5
COC(=O)c1ccc(C(=O)NC2CCCc3c2cnn3-c2ccccc2F)nc1 (centres undefined),-6.2,.,-0.2,56.0*,-43.9,24.0
CC(=O)NCCC1CCN(C(=O)c2cc(COc3ccc(C)nc3)on2)CC1,-3.1,.,0.6,-11.8,5.1,.
Cc1ccc(NC(=O)/C(Cl)=C\c2ccccc2)cc1,-3.2,.,-1.7,-223.1,-101.8,-125.6
O=C(Nc1cccc(Cl)c1)C1CCN(C(=O)c2cccs2)CC1,-2.9,.,-0.6,-2.5,5.6,.
SMILES,XBP1 UPR activ,CHOP inhibitor,UPR CHOP act,Jurkat NFkB inh,697 NFkB inh,Jurkat NFkB conf
O=C(N/N=C/c1c[nH]c2ccccc12)C1COc2ccccc2O1 (centres undefined),0.9,24.8,1.2,53.1*,-1.1,1.4
Cc1ccc(C(=O)NC2c3ccccc3-c3ccccc32)cc1,1.7,5.1,3.1,60.3*,-24.3,2.1
O=C(Nc1ccccc1)C(Cl)C(=O)c1ccccc1 (centres undefined),-0.6,.,8.0,-18.1,-15.0,.
CC1CCC(C(C)C)C(OCC(O)CN2CCOCC2)C1 (centres undefined),0.5,44.9,-1.6,31.2,2.9,.
Cc1cccc(N(C(=O)Cn2nnc3ccccc32)C(C(=O)NC(C)(C)C)c2ccsc2)c1C (centres undefined),2.2,33.6,-1.6,1.4,-10.5,.
Cn1c(-c2ncc(F)cc2F)cc2onc(-c3c(F)cccc3Cl)c2c1=O,-3.6,.,6.6,-0.2,-98.6,.
CC(C)NCC(O)Cn1c2c(c3ccccc31)CCc1c-2cnn1-c1ccccc1 (centres undefined),12.2,54.0,2.0,58.5*,-164.7,-12.3
COc1ccc(C(NC(=O)C(C)C)c2ccc3cccnc3c2O)cc1 (centres undefined),6.4,78.8*,-0.1,61.1*,-22.2,64.6*
Fc1ccc(NC(=S)NC2CCN(Cc3ccccc3)CC2)cc1,0.4,-10.9,-0.5,17.1,14.9,.
CN(C(=O)CSc1nnc(-c2cccs2)n1C1CC1)C1CCS(=O)(=O)C1 (centres undefined),0.6,.,0.9,5.3,-2.3,.
CCN1C(=O)/C(=c2\sc3nc(=O)c(Cc4ccccc4)nn3c2=O)c2ccccc21,2.1,24.5,0.8,-7.2,8.7,.
O=C(NC1CCCCCC1)c1ccc([N+](=O)[O-])s1,-0.3,.,5.4,-6.6,-8.2,.
Cc1cc(C)cc(NC(=O)c2ccc([N+](=O)[O-])o2)c1,-5.0,-29.4,2.8,86.9*,25.2,47.7*
CCCC(=O)NC(c1ccc(C(C)C)cc1)c1ccc2cccnc2c1O (centres undefined),-1.6,.,1.7,59.8*,-32.9,80.9*
COc1cc(C(=O)OCC(=O)Nc2sccc2C(N)=O)cc(OC)c1OC,7.2,3.4,-0.3,53.9*,-44.1,24.1
CSc1ccc(S(=O)(=O)N2c3ccccc3CC2C)cc1 (centres undefined),-1.0,.,3.3,54.9*,-4.3,27.4
O=C(c1cc([N+](=O)[O-])ccc1N1CCOCC1)N1CCN(c2ccccc2)CC1,15.6,.,0.0,73.7*,-53.6,33.1
CCOC(=O)N1CCC(Nc2c(OCC)c(=O)c2=O)CC1,-3.2,4.3,1.2,-4.4,8.2,.
O=C(Nc1ccc(Cl)c(S(=O)(=O)N2CCOCC2)c1)c1ccc(OCC2CCCO2)cc1 (centres undefined),-4.2,41.6,0.6,60.0*,-36.0,64.2*
COc1ccc(C(=O)c2ccc3oc(-c4ccc(OC)cc4)c(-c4ccc(O)cc4)c3c2)cc1,4.0,.,1.6,9.7,9.7,.
N#CC1=C(N)Oc2c(ccc3cccnc23)C1c1ccccc1 (centres undefined),-2.3,-8.0,0.0,65.6*,-5.2,32.4
